In PMC2819033 (Journal of medicinal chemistry, 2009):
Like-named read-outs stand apart in the source and are kept apart here. Blank lines part the entries; values can stand above or below the molecule they belong to.

Tests used:
[1] = n-octanol/water partition coefficient, shake flask method; format: physicochemical; conditions: values of the aqua complexes
How it was run: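 Partition was measured by the shake-flask method. For the octanol phase, UV/vis was read at each complex's absorption maximum against n-octanol standards from 1 to 100 μM. For the aqueous phase, ruthenium was measured by ICP-MS (101Ru and 102Ru) with external calibration from 1 to 30 ppb. These samples were prepared in 5% HNO3 with 1 ppb 185Re as internal standard.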

[2] = tested on: A2780 (ovarian carcinoma) cells; experiment: MTT assay, A2780 cells; format: cell-based, Human; conditions: read-out: IC50 A2780, 96 h exposure
How it was run: (§1)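 Cells were kept in MEM with 10% heat-inactivated FBS, 1 mM pyruvate, 4 mM L-glutamine and 1% NEAA at 37 °C, 5% CO2. Seeding by trypsinization was SW480 2.5 × 103 and A2780 5.0 × 10^3 cells/well, with 24 h preincubation and 96 h exposure to serial dilutions. MTT was added for 4 h, formazan dissolved in DMSO, and read at 550 nm (reference 690 nm). IC50 was interpolated from T/C curves using ≥3 experiments, ≥6 replicates each.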

[3] = tested on: SW480 (colon carcinoma) cells; experiment: MTT assay, SW480 cells; format: cell-based, Human; conditions: read-out: IC50 SW480, 96 h exposure
How it was run: as §1

[4] = tested on: cytidine 5′-monophosphate (CMP); experiment: Nucleotide binding by 1H and 31P NMR, CMP
[5] = tested on: thymidine 5′-monophosphate (TMP); experiment: Nucleotide binding by 1H and 31P NMR, TMP
[6] = tested on: adenosine 5′-monophosphate (AMP); experiment: Nucleotide binding by 1H and 31P NMR, AMP; conditions: ratio complex/nucleotide
[7] = tested on: uridine 5′-monophosphate (UMP); experiment: Nucleotide binding by 1H and 31P NMR, UMP
[8] = tested on: guanosine 5′-monophosphate (GMP); experiment: Nucleotide binding by 1H and 31P NMR, GMP; conditions: ratio complex/nucleotide
[9] = tested on: A2780 (ovarian carcinoma) cells; conditions: read-out: IC50 A2780; cited from earlier work
[10] = mononuclear analogue; cited from earlier work
[11] = tested on: SISO-oxo oxoplatin-resistant cells; experiment: Crystal violet assay, SISO-oxo; format: cell-based, Human; conditions: for Resistance factor SISO-oxo: SISO-oxo versus SISO; for IC50: read-out: IC50 SISO-oxo, crystal violet, 96 h, oxoplatin-resistant line
How it was run: (§2)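 Resistant sublines were derived in-house by weekly exposure to rising oxoplatin concentrations over several months. Cells grew as adherent cultures in RPMI with 10% heat-inactivated FBS and penicillin/streptomycin at 37 °C, 5% CO2. After seeding at 1.0 × 10^3 cells/well and 24 h preincubation, cells had 96 h exposure to 20 mM DMF stocks diluted 1000-fold in medium. Crystal violet was redissolved in 70% ethanol and read at 570 nm.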

[12] = tested on: RT-4 (bladder cancer) cells; conditions: read-out: IC50 RT-4; crystal violet; cited from earlier work
[13] = tested on: LCLC-103H (lung cancer) cells; conditions: read-out: IC50 LCLC-103H; crystal violet; cited from earlier work
[14] = tested on: A-427 (lung cancer) cells; conditions: read-out: IC50 A-427; crystal violet; cited from earlier work
[15] = tested on: KYSE70 (esophagus cancer) cells; experiment: Crystal violet assay, KYSE70; format: cell-based, Human; conditions: read-out: IC50 KYSE70, 96 h
How it was run: (§3)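 Crystal violet assay after 24 h preincubation. Adherent cells grown in RPMI with 10% heat-inactivated FBS and penicillin/streptomycin at 37 °C, 5% CO2; MCF-7 medium also had 1 mM sodium pyruvate and 1% nonessential amino acids. Seeding was 1.0 × 10^3 cells/well, or 250 cells/well for LCLC-103H. 20 mM DMF stocks were diluted 1000-fold in medium with 10% FCS for 96 h exposure. Bound dye was redissolved in 70% ethanol and read at 570 nm.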

[16] = tested on: SISO (cervical cancer) cells; experiment: Crystal violet assay, SISO; format: cell-based, Human; conditions: read-out: IC50 SISO, 96 h
How it was run: as §3

[17] = tested on: 5637-oxo oxoplatin-resistant cells; experiment: Crystal violet assay, 5637-oxo; format: cell-based, Human; conditions: for Resistance factor 5637-oxo: 5637-oxo versus 5637; for IC50: read-out: IC50 5637-oxo, crystal violet, 96 h, oxoplatin-resistant line
How it was run: as §2

[18] = tested on: KYSE70-oxo oxoplatin-resistant cells; experiment: Crystal violet assay, KYSE70-oxo; format: cell-based, Human; conditions: for Resistance factor KYSE70-oxo: KYSE70-oxo versus KYSE70; for IC50: read-out: IC50 KYSE70-oxo, crystal violet, 96 h, oxoplatin-resistant line
How it was run: as §2

[19] = tested on: 5637 (bladder cancer) cells; experiment: Crystal violet assay, 5637; format: cell-based, Human; conditions: read-out: IC50 5637, 96 h
How it was run: as §3

[20] = tested on: DAN-G (pancreatic cancer) cells; conditions: read-out: IC50 DAN-G; crystal violet; cited from earlier work
[21] = tested on: DAN-G (pancreatic cancer) cells; experiment: Crystal violet assay, DAN-G; format: cell-based, Human; conditions: read-out: IC50 DAN-G, 96 h
How it was run: as §3

[22] = tested on: MCF-7 (breast cancer) cells; experiment: Crystal violet assay, MCF-7; format: cell-based, Human; conditions: read-out: IC50 MCF-7, 96 h
How it was run: as §3

[23] = tested on: LCLC-103H (lung cancer) cells; experiment: Crystal violet assay, LCLC-103H; format: cell-based, Human; conditions: read-out: IC50 LCLC-103H, 96 h
How it was run: as §3

[24] = tested on: A-427 (lung cancer) cells; experiment: Crystal violet assay, A-427; format: cell-based, Human; conditions: read-out: IC50 A-427, 96 h
How it was run: as §3

[25] = tested on: RT-4 (bladder cancer) cells; experiment: Crystal violet assay, RT-4; format: cell-based, Human; conditions: read-out: IC50 RT-4, 96 h
How it was run: as §3

Compound: Cc1ccc(C(C)C)cc1.Cc1occc(=O)c1[O-].[Cl-].[Ru+2] [[RuCl(cym)(mal)] 8, chlorido(maltolato-κO^2)(η^6-p-cymene)ruthenium(II)]
IC50 [9]: > 100 µM | IC50 [3]: > 100 µM | pKa values [10]: 9.23

Compound: N.N.[Cl][Pt][Cl] [cisplatin]
Resistance factor SISO-oxo [11]: 2.1 | IC50 [11]: 0.58 ± 0.08 µM | IC50 [12]: 1.61 ± 0.16 µM | IC50 [13]: 0.9 ± 0.19 µM | IC50 [14]: 1.96 ± 0.54 µM | IC50 [15]: 0.72 ± 0.11 µM | IC50 [16]: 0.28 ± 0.04 µM | Resistance factor 5637-oxo [17]: 2.9 | IC50 [17]: 1.1 ± 0.4 µM | Resistance factor KYSE70-oxo [18]: 2.4 | IC50 [18]: 1.7 ± 0.4 µM | IC50 [19]: 0.37 ± 0.01 µM | IC50 [20]: 0.73 ± 0.34 µM

Compound: CCCn1ccc(=O)c([O-])c1C.Cc1ccc(C(C)C)cc1.[Cl-].[Ru+2] [compound 7, chlorido[2-methyl-3-(oxo-κO)-1-propyl-4(1H)-pyridinonato-κO4](η^6-p-cymene)ruthenium(II)]
IC50 [2]: 88 ± 12 µM | IC50 [3]: 42 ± 1 µM

Compound: N.N.[Cl-].[Cl-].[OH-].[OH-].[Pt+4] [oxoplatin]
IC50 [21]: 11.8 ± 3.2 µM | IC50 [22]: 5.5 ± 1.1 µM | Resistance factor SISO-oxo [11]: 3.1 | IC50 [11]: 5.2 ± 0.9 µM | IC50 [23]: 17.2 ± 5.1 µM | IC50 [24]: 13 ± 2.7 µM | IC50 [15]: 4.2 ± 2.8 µM | IC50 [16]: 1.7 ± 0.4 µM | Resistance factor 5637-oxo [17]: 3.4 | IC50 [17]: 10.6 ± 1.3 µM | IC50 [25]: 26 ± 8 µM | Resistance factor KYSE70-oxo [18]: 2.1 | IC50 [18]: 8.8 ± 5.2 µM | IC50 [19]: 3.1 ± 1.5 µM

More lines, main results first:

log Poct/water ICP-MS [1]: −1.42 | log Poct/water UV/vis [1]: −1.42 | IC50 [2]: 84 ± 3 µM | IC50 [3]: 76 ± 4 µM
Compound: Cc1c([O-])c(=O)ccn1CCn1ccc(=O)c([O-])c1C.Cc1ccc(C(C)C)cc1.Cc1ccc(C(C)C)cc1.[Cl-].[Cl-].[Ru+2].[Ru+2] [1c, 1,2-Bis{chlorido[3-(oxo-κO)-2-methyl-4(1H)-pyridinonato-κO4](η ^6-p-cymene)ruthenium(II)}ethane]

log Poct/water ICP-MS [1]: −1.28 | log Poct/water UV/vis [1]: −1.23 | reaction with CMP [4]: no reaction was observed | reaction with TMP [5]: no reaction was observed | IC50 [2]: 5.7 ± 0.5 µM | reaction with UMP [7]: no reaction was observed | IC50 [3]: 2.5 ± 0.2 µM
Compound: Cc1c([O-])c(=O)ccn1CCCCCCCCn1ccc(=O)c([O-])c1C.Cc1ccc(C(C)C)cc1.Cc1ccc(C(C)C)cc1.[Cl-].[Cl-].[Ru+2].[Ru+2] [5c, 1,8-Bis{chlorido[3-(oxo-κO)-2-methyl-4(1H)-pyridinonato-κO4](η ^6-p-cymene)ruthenium}octane]
formation of AMP adducts [6]: proceeded rapidly and quantitatively up to a ratio of 2:1 | formation of GMP adducts [8]: proceeded rapidly and quantitatively up to a ratio of 2:1
